# Results: ChEMBL document CHEMBL1121699, “Induction of differentiation of leukemia cells in vitro by N-substituted amides, lactams, and 2-pyridones” (1981)
# What was measured:
# [1] = system: Erythroleukemia cell line; test: Percentage of benzidine-positive murine erythroleukemia cells on day 6.; format: functional, Mus musculus
# How it was run: (§1)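 Clone 745A erythroleukemia cells were exposed continuously from seeding (1 × 10^5 cells/mL) to graded twofold concentrations over at least a 10-fold range, in at least two experiments, with a Me2SO (210 mM) positive control. On day 6, hemoglobin-containing cells were stained blue with acid benzidine peroxide and counted by light microscopy. The optimum concentration was averaged across experiments.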
# [2] = system: Erythroleukemia cell line; test: Cell growth was measured on day 3, after murine erythroleukemia cells were exposed at a cell concentration of 1*10e5 cells/mL.; format: functional, Mus musculus
# How it was run: (§2)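 Friend murine erythroleukemia cells (clone 745A) were grown in DMEM with 15% fetal calf serum at 37 °C in 10% CO2. Agents were given as aqueous, ethanol or acetone solutions at seeding (1 × 10^5 cells/mL) and left on continuously. Cells were counted electronically on day 3 or day 6 and expressed as percentage of control growth. Runs were in duplicate.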
# [3] = system: Erythroleukemia cell line; test: Cell growth was measured on day 6 after murine erythroleukemia cells were exposed at a cell concentration of 1*10e5 cells/mL.; format: functional, Mus musculus; how it was run: as §2
# [4] = system: Erythroleukemia cell line; test: Concentration producing the maximum percentage of benzidine-positive cells after 6-days of continuous exposure in murine leukemia cells.; format: functional, cell-based; settings: Mus musculus; how it was run: as §1
SMILES,Benzidine positive cells [1] [%],Cell growth [2] [%],Cell growth [3] [%],Concentration [4] [mM]
CCCCn1ccccc1=O,76,103,125,1
CCn1ccccc1=O,86,78,79,4
CC(=O)N1CCCC1,60,54,99,4
CCCn1ccccc1=O,82,112,129,2
CC(=O)NC1CCCCC1,92,95,150,4
O=C1CCCN1 [2-PYRROLIDONE],89,26,100,100
CC(=O)Nc1ccccn1,85,144,58,2
CC(=O)Nc1ccccc1 [ACETANILIDE],71,75,65,4
CNC(=O)c1ccccc1,62,54,99,1
CC(=O)N1CCCCCC1=O,53,102,85,4
CC(=O)N(c1ccccn1)c1ccccn1,36,74,85,2
O=C1CCCCCN1 [CAPROLACTAM],82,95,81,20
CNC(=O)c1cccnc1 [NICOTINYL METHYLAMIDE],93,94,78,4
O=C(CCl)Nc1ccccn1,83,98,119,2
CC(C)n1ccccc1=O,90,96,80,2
CC(=O)N1CCCCC1,85,50,138,8
CC(=O)Nc1cccnc1,86,183,167,5
CCN1CCCC1=O,90,53,81,10

SMILES,Benzidine positive cells [1] [%],Cell growth [2] [%],Cell growth [3] [%],Concentration [4] [mM]
CC(=O)N1CCCCC1=O,86,170,74,20
Cn1ccccc1=O,89,74,62,4
CC(=O)N1CCCC1=O,73,156,116,20
Oc1ccccn1,95,114,77,16
CCCCCCn1ccccc1=O,58,101,75,1
CNC(=O)c1ccccn1,60,50,80,2
CCN1CCCCC1=O,87,186,84,4
CC(=O)Nc1ccncc1,34,37,60,5
CN1CCCCCC1=O,90,109,68,2
CCN1CCCCCC1=O,96,106,63,4
CN1CCCCC1=O,89,97,69,5
CNC(C)=O,90,121,55,40
CC(=O)N(C)C,84,32,21,40
O=C(Nc1ccccn1)C(F)(F)F,69,98,89,1
CN1CCCC1=O [METHYLPYRROLIDONE],87,97,83,10
O=C1CCCCN1,64,72,67,40
O=C(Nc1ccccn1)c1ccccn1,33,35,50,1
